Measurements: ChEMBL document CHEMBL5712084, “Interactome Rewiring Following Pharmacological Targeting of BET Bromodomains” (Mol Cell, 2019)
Active and inactive are the calls of the source. No cut-off for these calls is given here.

How the values were obtained:
[1] = target: T1, Bromodomain and extra-terminal motif (BET) (Homo sapiens) (UniProt P25440+O60885+Q58F21+Q15059); conditions: Flp-In-T-REx-293, dose 500.0 nM, time 10-240 min
[2] = tested on: Bromodomain-containing protein 2 (Homo sapiens), P25440 [UNDEFINED MUTATION]; conditions: Flp-In-T-REx-293, dose 500.0 nM, time 24.0 hrs
Bromodomain-containing protein 2 (Homo sapiens), P25440 [UNDEFINED MUTATION], sequence (P25440 whole entry, looked up, change not shown): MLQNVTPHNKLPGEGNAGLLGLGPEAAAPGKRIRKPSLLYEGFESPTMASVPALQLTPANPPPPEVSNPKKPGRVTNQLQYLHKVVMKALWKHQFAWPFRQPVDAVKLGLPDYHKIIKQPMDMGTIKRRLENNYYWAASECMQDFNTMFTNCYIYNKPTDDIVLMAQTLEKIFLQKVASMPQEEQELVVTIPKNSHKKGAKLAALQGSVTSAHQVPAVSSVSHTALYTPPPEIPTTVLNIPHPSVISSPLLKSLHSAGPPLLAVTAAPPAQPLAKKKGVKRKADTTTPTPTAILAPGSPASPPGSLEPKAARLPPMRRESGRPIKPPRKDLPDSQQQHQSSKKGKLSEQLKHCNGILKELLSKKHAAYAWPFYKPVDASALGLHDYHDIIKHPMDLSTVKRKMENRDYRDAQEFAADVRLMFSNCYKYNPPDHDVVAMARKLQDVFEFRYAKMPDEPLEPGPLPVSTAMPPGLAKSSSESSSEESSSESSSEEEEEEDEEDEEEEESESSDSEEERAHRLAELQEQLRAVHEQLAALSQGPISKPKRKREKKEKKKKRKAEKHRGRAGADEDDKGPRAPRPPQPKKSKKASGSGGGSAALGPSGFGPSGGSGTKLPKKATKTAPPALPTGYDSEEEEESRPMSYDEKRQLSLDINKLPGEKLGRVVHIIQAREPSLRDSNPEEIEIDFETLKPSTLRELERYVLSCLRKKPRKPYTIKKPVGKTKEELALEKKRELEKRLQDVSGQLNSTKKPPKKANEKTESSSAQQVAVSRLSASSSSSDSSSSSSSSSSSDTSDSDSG

[3] = target: Bromodomain-containing protein 2 (Homo sapiens) (UniProt P25440); conditions: U2OS, dose 500.0 nM, time 12.0 hrs
Bromodomain-containing protein 2 (Homo sapiens), sequence (P25440 whole entry, looked up): as the sequence (P25440 whole entry, looked up, change not shown) above

[4] = tested on: Bromodomain-containing protein 2 (Homo sapiens), P25440 [UNDEFINED MUTATION]; conditions: U2OS, dose 500.0 nM
[5] = target: T1, Bromodomain and extra-terminal motif (BET) (Homo sapiens); conditions: Flp-In-T-REx-293, dose 500.0 nM, time 10-240 min; remark: listed apart in the source
[6] = target: T1, Bromodomain and extra-terminal motif (BET) (Homo sapiens); conditions: Flp-In-T-REx-293, dose 500.0 nM, time 10-240 min; remark: listed apart in the source
[7] = tested on: Bromodomain-containing protein 1 (Homo sapiens), O95696 [UNDEFINED MUTATION]; assay: Inhibition of BRD1 mutant bromodomain in human U2OS cells expressing BD1 mutant assessed as diffuse nuclear localization of BD1 mutant in asynchronously growing cells at 500 nM by live cell imaging; format: cell-based
Bromodomain-containing protein 1 (Homo sapiens), O95696 [UNDEFINED MUTATION], sequence (O95696 whole entry, looked up, change not shown): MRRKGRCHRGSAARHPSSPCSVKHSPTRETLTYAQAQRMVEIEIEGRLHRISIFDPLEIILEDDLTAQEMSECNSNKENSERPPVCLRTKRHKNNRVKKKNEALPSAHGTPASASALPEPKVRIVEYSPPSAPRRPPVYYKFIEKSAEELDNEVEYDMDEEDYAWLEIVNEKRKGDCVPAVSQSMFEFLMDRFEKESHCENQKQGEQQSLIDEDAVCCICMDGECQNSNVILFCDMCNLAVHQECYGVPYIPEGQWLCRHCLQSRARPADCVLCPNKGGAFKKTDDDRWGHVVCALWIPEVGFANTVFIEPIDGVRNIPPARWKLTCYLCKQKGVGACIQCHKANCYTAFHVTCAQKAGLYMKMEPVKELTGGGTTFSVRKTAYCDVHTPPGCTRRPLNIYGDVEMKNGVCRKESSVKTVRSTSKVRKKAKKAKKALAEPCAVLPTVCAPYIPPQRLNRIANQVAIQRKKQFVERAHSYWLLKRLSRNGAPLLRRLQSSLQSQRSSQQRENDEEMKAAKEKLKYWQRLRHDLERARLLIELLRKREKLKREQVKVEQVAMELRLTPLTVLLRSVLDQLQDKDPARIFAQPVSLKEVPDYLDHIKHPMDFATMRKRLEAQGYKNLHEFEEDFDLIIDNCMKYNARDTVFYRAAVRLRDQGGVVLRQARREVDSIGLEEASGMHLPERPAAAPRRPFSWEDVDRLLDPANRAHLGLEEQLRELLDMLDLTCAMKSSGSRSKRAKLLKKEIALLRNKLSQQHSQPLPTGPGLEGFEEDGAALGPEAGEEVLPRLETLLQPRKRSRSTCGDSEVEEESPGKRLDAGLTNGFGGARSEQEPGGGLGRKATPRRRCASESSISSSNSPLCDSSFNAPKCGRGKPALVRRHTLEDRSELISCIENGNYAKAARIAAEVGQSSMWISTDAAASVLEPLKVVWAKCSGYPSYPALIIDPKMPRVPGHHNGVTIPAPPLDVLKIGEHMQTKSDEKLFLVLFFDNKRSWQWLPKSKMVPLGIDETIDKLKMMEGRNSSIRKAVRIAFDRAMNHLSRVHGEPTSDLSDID
In short: (§1)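 Flp-In T-REx U-2 OS cells were grown in DMEM with GlutaMAX and 10% heat-inactivated FBS plus penicillin-streptomycin at 37°C and 10% CO2. eGFP-tagged constructs were expressed from a tetracycline-inducible pcDNA5-FRT-TO vector. Nuclear and nucleolar localisation and foci were followed by live-cell imaging.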

[8] = tested on: Bromodomain-containing protein 3 (Homo sapiens), Q15059 [UNDEFINED MUTATION]; assay: Inhibition of BRD3 mutant bromodomain in human U2OS cells assessed as accumulation of BRD3 mutant in nucleolus at 500 nM by live cell imaging; format: cell-based
Bromodomain-containing protein 3 (Homo sapiens), Q15059 [UNDEFINED MUTATION], sequence (Q15059 whole entry, looked up, change not shown): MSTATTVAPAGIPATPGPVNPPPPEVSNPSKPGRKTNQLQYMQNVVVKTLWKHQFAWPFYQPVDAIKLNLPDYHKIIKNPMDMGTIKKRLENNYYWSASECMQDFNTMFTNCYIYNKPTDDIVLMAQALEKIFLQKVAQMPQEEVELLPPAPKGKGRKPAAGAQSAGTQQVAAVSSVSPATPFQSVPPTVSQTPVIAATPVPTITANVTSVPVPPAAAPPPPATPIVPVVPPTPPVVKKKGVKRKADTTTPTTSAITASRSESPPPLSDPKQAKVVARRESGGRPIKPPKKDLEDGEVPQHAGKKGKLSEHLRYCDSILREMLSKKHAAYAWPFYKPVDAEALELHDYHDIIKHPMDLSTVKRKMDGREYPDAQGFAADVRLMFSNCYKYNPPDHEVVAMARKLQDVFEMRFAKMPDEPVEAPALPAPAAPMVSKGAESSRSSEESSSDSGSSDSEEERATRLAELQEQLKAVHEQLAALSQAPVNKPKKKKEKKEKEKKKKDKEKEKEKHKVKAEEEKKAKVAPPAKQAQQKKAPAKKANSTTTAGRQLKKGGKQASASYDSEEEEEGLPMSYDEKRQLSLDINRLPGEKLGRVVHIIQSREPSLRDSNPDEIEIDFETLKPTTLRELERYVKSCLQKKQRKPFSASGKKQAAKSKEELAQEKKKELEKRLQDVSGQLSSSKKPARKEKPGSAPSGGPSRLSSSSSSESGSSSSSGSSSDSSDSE
In short: as §1

[9] = target: T1, Bromodomain and extra-terminal motif (BET) (Homo sapiens); conditions: Flp-In-T-REx-293, dose 500.0 nM, time 10-240 min; remark: listed apart in the source
[10] = target: T1, Bromodomain and extra-terminal motif (BET) (Homo sapiens); conditions: Flp-In-T-REx-293, dose 500.0 nM, time 10-240 min; remark: listed apart in the source
[11] = target: T1, Bromodomain and extra-terminal motif (BET) (Homo sapiens); conditions: Flp-In-T-REx-293, dose 500.0 nM
[12] = target: T1, Bromodomain and extra-terminal motif (BET) (Homo sapiens); conditions: Flp-In-T-REx-293, dose 500.0 nM, time 10-240 min; remark: listed apart in the source
BRD4/BRD9 (Homo sapiens) = BRD4/BRD9 (Homo sapiens) (UniProt O60885+Q9H8M2); conditions: HEK293, dose 5.0 nmol
BRD4/BRD9 (Homo sapiens), sequence (Q9H8M2 whole entry, looked up, other chains not shown): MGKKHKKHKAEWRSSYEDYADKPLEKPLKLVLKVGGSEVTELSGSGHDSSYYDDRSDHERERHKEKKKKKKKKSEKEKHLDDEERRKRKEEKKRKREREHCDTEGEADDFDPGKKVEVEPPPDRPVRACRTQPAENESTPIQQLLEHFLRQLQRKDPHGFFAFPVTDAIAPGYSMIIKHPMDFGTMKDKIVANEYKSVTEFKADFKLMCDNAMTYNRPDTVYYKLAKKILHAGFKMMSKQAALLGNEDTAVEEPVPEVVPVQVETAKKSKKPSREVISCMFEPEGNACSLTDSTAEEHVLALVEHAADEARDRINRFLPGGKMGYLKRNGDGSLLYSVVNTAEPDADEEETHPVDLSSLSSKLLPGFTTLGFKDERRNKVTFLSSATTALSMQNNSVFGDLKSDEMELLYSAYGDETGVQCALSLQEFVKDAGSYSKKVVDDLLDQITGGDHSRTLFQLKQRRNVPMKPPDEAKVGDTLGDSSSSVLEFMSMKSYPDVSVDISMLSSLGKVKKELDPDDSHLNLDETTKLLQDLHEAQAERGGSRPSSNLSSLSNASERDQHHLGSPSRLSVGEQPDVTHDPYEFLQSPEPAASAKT

[13] = target: T1, Bromodomain and extra-terminal motif (BET) (Homo sapiens); conditions: Flp-In-T-REx-293, dose 500.0 nM, time 1.0 hrs
[14] = target: Bromodomain-containing protein 3 (Homo sapiens) (UniProt Q15059); assay: Inhibition of BRD3 in human U2OS cells assessed as induction of assembly of GFP-tagged BRD3 constructs in to dense foci at 500 nM measured within 20 seconds by live cell imaging; format: cell-based; conditions: time 20.0 sec
Bromodomain-containing protein 3 (Homo sapiens), sequence (Q15059 2-726 limits assumed): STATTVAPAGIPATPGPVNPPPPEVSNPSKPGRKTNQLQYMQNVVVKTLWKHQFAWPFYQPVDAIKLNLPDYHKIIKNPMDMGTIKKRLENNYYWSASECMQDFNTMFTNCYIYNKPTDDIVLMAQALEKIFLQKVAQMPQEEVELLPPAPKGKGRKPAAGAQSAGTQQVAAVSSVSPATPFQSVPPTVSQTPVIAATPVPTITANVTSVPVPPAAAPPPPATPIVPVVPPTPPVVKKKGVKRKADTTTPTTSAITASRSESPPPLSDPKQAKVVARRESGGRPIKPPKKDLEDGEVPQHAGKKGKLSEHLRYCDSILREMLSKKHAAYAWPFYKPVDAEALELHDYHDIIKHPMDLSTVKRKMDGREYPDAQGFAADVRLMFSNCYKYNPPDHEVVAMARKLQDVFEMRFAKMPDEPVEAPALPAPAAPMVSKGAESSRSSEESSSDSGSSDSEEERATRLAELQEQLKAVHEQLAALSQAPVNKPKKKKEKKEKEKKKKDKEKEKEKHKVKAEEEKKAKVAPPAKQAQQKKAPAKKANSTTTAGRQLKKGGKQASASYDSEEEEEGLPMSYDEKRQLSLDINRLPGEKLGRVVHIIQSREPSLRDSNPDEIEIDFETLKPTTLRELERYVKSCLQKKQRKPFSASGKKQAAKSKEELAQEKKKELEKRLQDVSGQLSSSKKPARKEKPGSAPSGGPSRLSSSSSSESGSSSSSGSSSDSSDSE
In short: as §1

[15] = target: T1, Bromodomain and extra-terminal motif (BET) (Homo sapiens); conditions: Flp-In-T-REx-293, dose 500.0 nM, time 10-240 min; remark: listed apart in the source
[16] = target: Bromodomain-containing protein 3 (Homo sapiens) (UniProt Q15059); assay: Inhibition of BRD3 in human U2OS cells assessed as induction of assembly of GFP-tagged BRD3 constructs in to dense foci at 500 nM measured 12 hrs after drug washout by live cell imaging; format: cell-based
In short: as §1

[17] = target: Bromodomain-containing protein 3 (Homo sapiens) (UniProt Q15059); assay: Inhibition of BRD3 in human U2OS cells assessed as displacement of BRD3 from rDNA IGS region toward the transcribed regions at 500 nM; format: cell-based
[18] = target: Bromodomain-containing protein 3 (Homo sapiens) (UniProt Q15059); assay: Inhibition of BRD3 in human U2OS cells assessed as increase in association with partner protein (TCOF1, UBTF, and RNAPI) at 500 nM; format: cell-based
[19] = target: T1, Bromodomain and extra-terminal motif (BET) (Homo sapiens); conditions: Flp-In-T-REx-293, dose 500.0 nM, time 10-240 min; remark: listed apart in the source
U2OS [20] = assay: Effect on localization of the nucleolar proteins (PARP1, POLR1E, and TCOF1) in human U2OS cells at 500 nM; format: functional, cell-based
In short: as §1

U2OS [21] = assay: Inhibition of BRD1:2 mutant bromodomain in human U2OS cells assessed as foci formation of BRD2 mutant in to foci at 500 nM by live cell imaging; format: cell-based
In short: as §1

[22] = target: Bromodomain-containing protein 3 (Homo sapiens) (UniProt Q15059); assay: Inhibition of BRD3 in human Flp-In-T-REx-293 cells assessed as increase in nucleolar protein partners (RNAPI, UBTF and TCOF1 ) at 500 nM incubated for 24 hrs by BioID assay; format: cell-based
In short: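 Stable Flp-In T-REx HEK293 lines carrying BirA*-FLAG-tagged baits were grown in hygromycin to 80% confluence. Expression was induced with 1 μg/mL tetracycline and cells were given 50 μM biotin for 24 h. Lysis was in RIPA, with streptavidin capture for 3 h at 4°C and on-bead trypsin digestion, then LC-MS/MS. BirA*-FLAG-GFP or -NLS cells served as controls. Two biological replicates were run.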

[23] = tested on: Bromodomain-containing protein 3 (Homo sapiens), Q15059 [UNDEFINED MUTATION]; assay: Inhibition of BRD3 mutant bromodomain in human U2OS cells assessed as accumulation of BRD3 mutant in to foci at 500 nM by live cell imaging; format: cell-based
In short: as §1

[24] = target: Bromodomain-containing protein 2 (Homo sapiens) (UniProt P25440); conditions: U2OS, dose 500.0 nM, time 20.0 sec
[25] = target: T1, Bromodomain and extra-terminal motif (BET) (Homo sapiens); conditions: Flp-In-T-REx-293, dose 500.0 nM; remark: listed apart in the source

Cc1sc2c(c1C)C(c1ccc(Cl)cc1)=N[C@@H](CC(=O)OC(C)(C)C)c1nnc(C)n1-2
inhibition [1]: Active | inhibition [2]: inactive | inhibition [3]: Active | inhibition [4]: inactive | inhibition [5]: Active | log2FC [6]: > 2 | inhibition [7]: inactive | inhibition [8]: Active | inhibition [9]: Active | log2FC [10]: > 2 | inhibition [11]: Active | inhibition [12]: Active | inhibition (BRD4/BRD9 (Homo sapiens)): inactive | inhibition [13]: Active | inhibition [14]: Active | log2FC [15]: 2 | inhibition [16]: Active | inhibition [17]: Active | inhibition [18]: Active | inhibition [19]: Active | Activity (U2OS [20]): inactive | inhibition (U2OS [21]): inactive | inhibition [22]: Active | inhibition [23]: Active | inhibition [24]: Active | inhibition [25]: Active
